According to ChEMBL document CHEMBL4428057, “Discovery, Synthesis, and Evaluation of 2,4-Diaminoquinazolines as a Novel Class of Pancreatic β-Cell-Protective Agents against Endoplasmic Reticulum (ER) Stress” (J Med Chem, 2016):
The source made the active and inactive calls.

Assays:
INS1 [1] = assay: Protection against tunicamycin induced endoplasmic reticulum stress in rat INS-1 cells assessed as increase in cell viability at 5 uM after 72 hrs by CellTiter-Glo assay; assay type: functional, cell-based
Beta-TC6 = assay: Protection against tunicamycin induced endoplasmic reticulum stress in mouse BetaTC6 cells assessed as increase in cell viability after 72 hrs by CellTiter-Glo assay; assay type: functional, cell-based
Method in brief: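 βTC6 cells (DMEM, 15% FBS) seeded at 3×10^3/well in 384-well plates with Tm 0.25 µg/mL ± compound or DMSO for 72 h. Viability by CellTiter-Glo (ATP luminescence) or MTT: 3 h with reagent at 37 °C, then 4 h with crystal-dissolving solution, absorbance at 570 nm. 3 replicate wells, 3 experiments.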

INS1 [2] = assay: Protection against BFA induced endoplasmic reticulum stress in rat INS-1 cells assessed as increase in cell viability at 20 uM after 72 hrs by CellTiter-Glo assay; assay type: functional, cell-based
Method in brief: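 INS-1 cells at 3×10^3/well (384-well) treated with brefeldin A 0.2 µg/mL ± compound 20 µM or DMSO for 72 h. Viability read as intracellular ATP by CellTiter-Glo luminescence. Means of 3 replicate wells, representative of 3 independent experiments; SD.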

INS1 [3] = assay: Reversal of tunicamycin induced PARP cleavage in rat INS-1 cells at 20 uM after 2 to 24 hrs by Western blot analysis; assay type: functional, cell-based
Method in brief: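 Western blots of INS-1 cells (8×10^5/60-mm dish) treated with Tm 0.1 µg/mL ± compound 20 µM or DMSO for the indicated times. Lysates with EDTA and phosphatase inhibitors; 20 µg protein on 7% SDS-PAGE, PVDF. Primary antibodies at 1:1000 against ATF4, CHOP, cleaved caspase 3 or PARP; α-tubulin loading control; HRP secondaries. Representative of 3 experiments.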

INS1 [4] = assay: Reversal of tunicamycin suppressed INS2 mRNA levels in rat INS-1 cells at 20 uM after 24 hrs by qRT-PCR method; assay type: functional, cell-based
Method in brief: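 INS-1 cells (4×10^5/well, 6-well plates) given Tm 0.1 µg/mL ± compound 20 µM or DMSO for 24 h. INS1, INS2, PDX1 and MafA mRNA measured by qRT-PCR with rat primers. Means of 3 replicate wells, representative of 3 independent experiments; SD.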

[5] = target: T1, Cyclic AMP-dependent transcription factor ATF-6 alpha (Rattus norvegicus) (UniProt G3V909); assay: Inhibition of ATF6 in rat INS-1 cells assessed as suppression of tunicamycin induced GRP94 mRNA levels at 20 uM after 4 to 24 hrs by qRT-PCR method; assay type: cell-based
T1 sequence (whole entry): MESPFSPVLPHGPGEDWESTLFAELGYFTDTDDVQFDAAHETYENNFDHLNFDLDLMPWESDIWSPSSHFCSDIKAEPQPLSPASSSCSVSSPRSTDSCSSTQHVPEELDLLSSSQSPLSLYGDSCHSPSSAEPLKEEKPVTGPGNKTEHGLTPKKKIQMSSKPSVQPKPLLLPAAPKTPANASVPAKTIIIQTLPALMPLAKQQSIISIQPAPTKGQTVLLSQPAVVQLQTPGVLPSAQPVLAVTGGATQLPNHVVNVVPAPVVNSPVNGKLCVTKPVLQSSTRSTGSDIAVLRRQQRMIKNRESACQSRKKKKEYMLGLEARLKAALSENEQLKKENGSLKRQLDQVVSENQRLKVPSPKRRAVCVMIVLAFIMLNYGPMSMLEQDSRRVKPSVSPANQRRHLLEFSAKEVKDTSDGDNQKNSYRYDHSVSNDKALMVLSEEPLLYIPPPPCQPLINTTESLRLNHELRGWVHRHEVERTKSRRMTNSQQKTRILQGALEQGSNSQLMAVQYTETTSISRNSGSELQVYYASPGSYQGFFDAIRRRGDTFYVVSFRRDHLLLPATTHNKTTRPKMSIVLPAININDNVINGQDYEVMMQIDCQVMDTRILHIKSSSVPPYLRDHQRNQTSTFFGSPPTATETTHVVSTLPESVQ
Method in brief: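 INS-1 cells seeded at 4×10^5/well in 6-well plates, given Tm 0.1 µg/mL ± compound 20 µM or DMSO for the indicated times. Bip or GRP94 mRNA measured by qRT-PCR, expressed as fold-increase over untreated control. Means of 3 replicate wells, representative of 3 independent experiments.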

[6] = target: T2, Eukaryotic translation initiation factor 2-alpha kinase 3 (Rattus norvegicus) (UniProt Q9Z1Z1); assay: Inhibition of PERK pathway in rat INS-1 cells assessed as reduction in tunicamycin induced CHOP mRNA levels at 20 uM after 2 to 24 hrs by qRT-PCR method; assay type: cell-based
T2 sequence (whole entry): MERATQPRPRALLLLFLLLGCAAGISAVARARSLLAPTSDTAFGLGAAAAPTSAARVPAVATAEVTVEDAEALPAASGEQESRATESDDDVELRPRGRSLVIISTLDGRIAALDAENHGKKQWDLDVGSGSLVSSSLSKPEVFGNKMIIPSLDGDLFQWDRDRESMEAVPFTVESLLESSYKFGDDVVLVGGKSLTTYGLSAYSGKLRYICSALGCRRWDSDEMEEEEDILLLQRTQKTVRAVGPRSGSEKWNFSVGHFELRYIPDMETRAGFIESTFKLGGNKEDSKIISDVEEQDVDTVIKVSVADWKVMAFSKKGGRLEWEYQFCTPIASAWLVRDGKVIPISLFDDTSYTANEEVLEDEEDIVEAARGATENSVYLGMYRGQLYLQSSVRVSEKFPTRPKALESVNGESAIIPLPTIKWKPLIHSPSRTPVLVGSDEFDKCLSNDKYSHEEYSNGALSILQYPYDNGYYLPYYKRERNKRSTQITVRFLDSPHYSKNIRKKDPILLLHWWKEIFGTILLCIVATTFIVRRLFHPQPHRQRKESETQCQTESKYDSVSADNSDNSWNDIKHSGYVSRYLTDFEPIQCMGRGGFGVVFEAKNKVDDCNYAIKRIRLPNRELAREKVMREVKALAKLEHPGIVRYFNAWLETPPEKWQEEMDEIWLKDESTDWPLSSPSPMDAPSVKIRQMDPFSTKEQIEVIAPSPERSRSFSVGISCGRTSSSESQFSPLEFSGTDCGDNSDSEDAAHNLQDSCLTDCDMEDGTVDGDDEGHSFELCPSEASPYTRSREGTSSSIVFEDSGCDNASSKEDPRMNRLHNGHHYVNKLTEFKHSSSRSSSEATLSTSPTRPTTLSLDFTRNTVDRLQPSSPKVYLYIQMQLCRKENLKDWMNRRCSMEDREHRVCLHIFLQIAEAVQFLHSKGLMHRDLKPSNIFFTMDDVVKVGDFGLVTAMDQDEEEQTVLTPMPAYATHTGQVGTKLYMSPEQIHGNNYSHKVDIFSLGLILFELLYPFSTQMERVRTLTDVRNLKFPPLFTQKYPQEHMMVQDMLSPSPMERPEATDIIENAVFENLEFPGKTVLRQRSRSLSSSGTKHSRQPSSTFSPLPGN
Method in brief: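 ATF4 or CHOP mRNA measured by qRT-PCR in INS-1 cells treated with Tm 0.1 µg/mL ± compound 20 µM or DMSO for the indicated times. Expressed as fold-increase over untreated control; means of 3 replicate wells, representative of 3 independent experiments, SD.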

COc1ccc(CNc2nc(N3CCCCC3CO)nc3ccccc23)cc1 (racemic)
active: Activity (INS1 [1]) | Activity (Beta-TC6) Dose-dependent effect | Activity (INS1 [2]) | Activity (INS1 [3]) | Activity (INS1 [4]) | inhibition [5] | inhibition [6]
